One may read the IC50 as the concentration that gives 50% inhibition.

This is an account of results in ChEMBL document CHEMBL2434884, “Natural product derived antiprotozoal agents: synthesis, biological evaluation, and structure-activity relationships of novel chromene and chromane derivatives” (J Med Chem, 2013).

Data set [1] has as its system Trypanosoma brucei rhodesiense. In words: Antiprotozoal activity against trypomastigote form of Trypanosoma brucei rhodesiense STIB 900 assessed as parasite growth inhibition. Type of data set: functional, organism-based.
Data set [2] is described as follows: Selectivity index, ratio of IC50 for rat L6 cells to ratio of IC50 for trypomastigote form of Trypanosoma brucei rhodesiense STIB 900. The format is toxicity, cell-based. As to conditions: read-out: Selectivity Index.
Data set [3] relates to Plasmodium falciparum. Nature of the data set: Potency index, ratio of chloroquine IC50 to compound IC50 for chloroquine/pyrimethamine-resistant erythrocytic form of Plasmodium falciparum K1. Type of data set: functional.
The test system of data set [4] is Plasmodium falciparum. In words: Antiprotozoal activity against chloroquine/pyrimethamine-resistant erythrocytic form of Plasmodium falciparum K1 assessed as parasite growth inhibition. Type of data set: functional, organism-based.
Data set [5] has as its system L6. Nature of the data set: Cytotoxicity against rat L6 cells. Type of data set: cell-based. The gist of the method: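 L6 rat skeletal myoblasts; cytotoxicity IC50 determined at the Swiss Tropical and Public Health Institute by an earlier standard protocol.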
Data set [6] in a line: Selectivity index, ratio of IC50 for rat L6 cells to ratio of IC50 for chloroquine/pyrimethamine-resistant erythrocytic form of Plasmodium falciparum K1. Type of data set: toxicity, cell-based. The following applies: read-out: Selectivity Index.
Data set [7] deals with Leishmania tarentolae. Nature of the data set: Antiprotozoal activity against promastigote form of Leishmania tarentolae P10 assessed as parasite growth inhibition after 48 hrs by MTT assay. Type of data set: functional, organism-based. The following applies: P10, 48 h. The gist of the method: (§1)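 Promastigotes of nonpathogenic lizard-infecting L. tarentolae strain P10, cultured in hemin-supplemented BHI medium; IC50 determined.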
(Tetrazolium dyes change colour on reduction, which living cells bring about.)

Data set [8] concerns Leishmania donovani. Nature of the data set: Antiprotozoal activity against axenic amastigote form of Leishmania donovani MHOM/ET/67/L82 assessed as parasite growth inhibition. The format is functional, organism-based.
The nature of data set [9]: Selectivity index, ratio of IC50 for rat L6 cells to ratio of IC50 for axenic amastigote form of Leishmania donovani MHOM/ET/67/L82. Type of data set: toxicity, cell-based. The following applies: read-out: Selectivity Index.
In data set [10] the test system is Trypanosoma cruzi. Nature of the data set: Antiprotozoal activity against intracellular amastigote form of Trypanosoma cruzi Tulahuen C4 assessed as parasite growth inhibition. Type of data set: functional, organism-based.
The test system of data set [11] is Trypanosoma cruzi. Nature of the data set: Antiprotozoal activity against Trypanosoma cruzi assessed as parasite growth inhibition. The format is functional, organism-based. The gist of the method:
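T. cruzi intracellular amastigote stage, Tulahuen C4 strain; assayed at the Swiss Tropical and Public Health Institute by an earlier standard protocol.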

The test system of data set [12] is Leishmania donovani. Nature of the data set: Antiprotozoal activity against Leishmania donovani assessed as parasite growth inhibition.
Data set [13] concerns Leishmania tarentolae. Nature of the data set: Antiprotozoal activity against Leishmania tarentolae assessed as parasite growth inhibition. The format is functional, organism-based. The essentials: as §1

Turning to `CC(NCCCc1ccccc1)c1cc2c(cc1O)OC(C)(C)C=C2` (stereo unspecified), the 50% inhibitory concentration (IC50) in [1] came out at 5.31 µM; in [4], 0.01 µM; in [5], 27 µM; in data set [7], 6.2 µM. Besides, the selectivity ratio was found to be 5.08 in data set [2] and 1820 in [6]. In addition, the “Ratio IC50” value in data set [3] is given as 25.

As to `C/C=C(/C)C(=O)OC(C)c1cc2c(cc1OC)OC(C)(C)C=C2` (stereo unspecified), the IC50 in [1] amounted to 157 µM; in data set [4], 18.9 µM; in data set [5], 139 µM; in data set [8], 46.2 µM; in data set [10] it was 61.4 µM; in [7], 21.3 µM. Moreover, the selectivity ratio in [2] is 0.89; in [6], 7.35; in data set [9], 3.

For `COc1cc2c(cc1C(C)OCc1ccccc1)C=CC(C)(C)O2` (stereo unspecified), the IC50 came to 76.1 µM in data set [1]; 9.48 µM in [4]; 43.9 µM in [5]; 21.2 µM in data set [8]; 45 µM in data set [10]; 1.53 µM in data set [7]. For the same compound, the selectivity ratio in [2] came to 0.58; in data set [6], 4.64; in [9], 2.1.

`COc1cc2c(cc1C(C)OCCc1ccccc1)C=CC(C)(C)O2` (stereo unspecified): the IC50 in data set [1] worked out at 180 µM; in data set [4], 59.9 µM; in data set [5] it was 123 µM; in [8], 63.5 µM; in data set [10], 56.7 µM; in data set [7], 1.17 µM. For the same compound, the selectivity ratio in [2] came to 0.69; in data set [6] it was 2.08; in [9], 1.9.

With `COc1cc2c(cc1C(C)NC(=O)c1ccccc1)C=CC(C)(C)O2` (stereo unspecified), the IC50 in data set [1] amounted to 23.4 µM; in [4], 11.5 µM; in data set [5], 34.8 µM; in [8] it was 26.3 µM; in [10] it was 36.8 µM; in data set [7] it was 8.61 µM. In addition, the values for the selectivity ratio in data set [2], in data set [6] and in [9] were 1.45, 3.01 and 1.3, respectively.

Consider `COc1cc2c(cc1C(C)NC(=O)Cc1ccccc1)C=CC(C)(C)O2` (stereo unspecified), for which the IC50 in [1] was 103 µM; in data set [4] it was 31 µM; in data set [5] it was 86.5 µM; in data set [8], 53.8 µM; in [10] it was 44.7 µM; in data set [7], 7.69 µM. For the same compound, the selectivity ratio in [2] was 0.83; in [6], 2.79; in data set [9] it was 1.6.

With `COc1cc2c(cc1C(C)NCc1ccccc1)C=CC(C)(C)O2` (stereo unspecified), the IC50 in data set [1] worked out at 2.38 µM; in [4] it was 0.64 µM; in data set [5], 21 µM; in data set [8] it was 159 µM; in data set [10] it was 33.9 µM; in data set [7] it was 2.4 µM. Also, the selectivity ratio stood at 8.83 in data set [2], 32.8 in data set [6] and 0.13 in data set [9].

Turning to `COc1cc2c(cc1C(C)NCCc1ccccc1)C=CC(C)(C)O2` (stereo unspecified), the IC50 in data set [1] was 2.22 µM; in [4], 2.42 µM; in [5], 15.4 µM; in [8] it was 127 µM; in [10], 9.1 µM; in data set [7], 1.04 µM. Also, the selectivity ratio was 6.93 in data set [2], 6.34 in data set [6] and 0.12 in data set [9].

As to `COc1cc2c(cc1C(C)NCCCc1ccccc1)C=CC(C)(C)O2` (stereo unspecified), the IC50 in [1] came out at 1.03 µM; in data set [4], 0.85 µM; in [5], 1.08 µM; in [8] it was 101 µM; in [10], 13.6 µM; in data set [7], 0.22 µM. Also, the selectivity ratio came out at 1.05 in [2], 1.27 in [6] and 0.01 in [9].

Turning to `COc1cc2c(cc1C(C)NCCCCc1ccccc1)C=CC(C)(C)O2` (stereo unspecified), the IC50 in data set [1] came out at 3.15 µM; in data set [4], 1.41 µM; in data set [5], 4.73 µM; in [8] it was 71.7 µM; in data set [10], 4.19 µM; in data set [7], 0.77 µM. Further, the selectivity ratio came out at 1.5 in [2], 3.35 in [6] and 0.07 in data set [9].

As to `COc1ccc(CNC(C)c2cc3c(cc2OC)OC(C)(C)C=C3)cc1` (stereo unspecified), the IC50 amounted to 2.42 µM in data set [1]; 0.93 µM in data set [4]; 14.9 µM in data set [5]; 225 µM in data set [8]; 33.1 µM in data set [10]; 9.8 µM in data set [7]. The selectivity ratio is 6.13 in data set [2], 16 in data set [6] and 0.07 in data set [9].

For the compound `COc1cc2c(cc1C(C)NC/C=C/c1ccccc1)C=CC(C)(C)O2` (stereo unspecified), the half-inhibitory concentration (IC50) in data set [1] stood at 5.84 µM; in data set [4] it was 4.41 µM; in data set [5], 14.6 µM; in data set [8], 62.4 µM; in data set [10], 8.13 µM; in [7], 3.26 µM. Further, the selectivity ratio worked out at 2.5 in data set [2], 3.32 in data set [6] and 0.23 in data set [9].

Take `CCNC(C)c1cc2c(cc1OC)OC(C)(C)C=C2` (stereo unspecified): the IC50 in [1] came to 22.8 µM; in [4] it was 8.12 µM; in [5], 176 µM; in [8], 365 µM; in data set [10], 91.5 µM; in [7], 8.76 µM. Moreover, the selectivity ratio in [2] was 7.71; in data set [6], 22; in [9] it was 0.48.

In the case of `COc1cc2c(cc1C(C)NCC1CCCCC1)C=CC(C)(C)O2` (stereo unspecified), the IC50 in data set [1] came to 2.16 µM; in [4], 2.46 µM; in [5] it was 14.5 µM; in data set [8], 139 µM; in data set [10], 12.9 µM; in data set [7] it was 0.65 µM. Moreover, the selectivity ratio in [2] was found to be 6.69; in data set [6], 5.88; in [9] it was 0.1.

For `COc1cc2c(cc1C(C)N1CCOCC1)C=CC(C)(C)O2` (stereo unspecified), the concentration for half-maximal inhibition (IC50) in [1] turned out to be 96.2 µM; in data set [4] it was 9.92 µM; in [5], 157 µM; in data set [8] it was 148 µM; in data set [10] it was 110 µM; in data set [7] it was 12.4 µM. The selectivity ratio in data set [2] came out at 1.63; in data set [6], 15.9; in data set [9], 1.06.

Turning to `COc1cc2c(cc1C(C)N1CCCC1)C=CC(C)(C)O2` (stereo unspecified), the IC50 came out at 41.1 µM in data set [1]; 16.4 µM in data set [4]; 177 µM in data set [5]; 270 µM in data set [8]; 68.2 µM in data set [10]; 18.6 µM in data set [7]. Also, the values for the selectivity ratio in data set [2], in [6] and in [9] were 4.31, 10.8 and 0.66, respectively.

With `COc1cc2c(cc1C(C)N(C)CCCc1ccccc1)C=CC(C)(C)O2` (stereo unspecified), the IC50 stood at 3.17 µM in [1]; 1.24 µM in [4]; 16.3 µM in data set [5]; 84.3 µM in data set [8]; 9.17 µM in [10]; 9.01 µM in [7]. For the same compound, the figures for the selectivity ratio in data set [2], in data set [6] and in [9] were 5.12, 13.5 and 0.19, respectively.

As to `CC(NCc1ccccc1)c1cc2c(cc1O)OC(C)(C)C=C2` (stereo unspecified), the IC50 in data set [1] worked out at 6.18 µM; in [4], 0.02 µM; in [5], 109 µM; in [7] it was 12.4 µM. Moreover, the results for the selectivity ratio in [2] and in [6] were 17.7 and 6760, respectively. For the same compound, the “Ratio IC50” value in [3] worked out at 10.

In the case of `O=C(Cn1ccnc1[N+](=O)[O-])NCc1ccccc1` [BENZNIDAZOLE], the IC50 in data set [11] is 1.57 µM.

In the case of `CCCCCCCCCCCCCCCCOP(=O)([O-])OCC[N+](C)(C)C` [MILTEFOSINE], the concentration for half-maximal inhibition (IC50) in data set [12] stood at 0.361 µM.

Consider `N=C(N)c1ccc(OCCCCCOc2ccc(C(=N)N)cc2)cc1` [PENTAMIDINE], for which, in data set [13], the IC50 came to 0.03 µM.
